# Active and inactive are the calls of the source.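 How the source made its calls, unless noted: active means viability at or below 10% of carrier control in both of two separate runs; inconclusive means viability at or below 10% in only one of the two runs; inactive means the rest.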
# How the values were obtained:
# [1] = reduced viability of SK-BR-3 breast cancer cells – cell-based, 24 h, human, pilot screen (AID 572); settings: SK-BR-3 viability, CellTiter-Glo luminescence, at 10 µM, stronger effect = lower value;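 further: compound exposure lasted between 18 and 24 h rather than exactly 24 h; 100% = carrier-treated control wells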
# [2] = HUVEC growth inhibition – cell-based, human, primary screen (AID 575;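 active means viability at or below 30% in both replicate assays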;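 further: 100% = median of untreated cell wells with 0.1% DMSO on each plate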); settings: HUVEC proliferation, CellTiter-Glo luminescence, 72 h; at 10 µM; stronger effect = lower value
# In short: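 system = HUVEC primary cells | amount = 1250 cells/well | buffer or medium = supplemented EBM, 2% fetal bovine serum | dosing = single-point 10 µM, DMSO 0.1% final | times = 72 h compound incubation | detection = CTG luminescence | read-out = % viability relative to median vehicle-well signal on each plate | control set = vehicle and MePR control wells | format = collagen-coated 384-well format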
# [3] = H69AR cell proliferation blockers – human, duplicate replicates, primary screen (AID 580;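 active means viability at or under a set limit in both replicates, limit being median viability minus 3 SD, cut at about 48% in these data, passing the limit was not always enough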;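 further: 100% = mean luminescence of untreated wells and 0% = no signal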); settings: H69AR lung tumor cells viability, ATP luminescence, 72 h; at 10 µM; stronger effect = lower value
# [4] = MRP1 drug-resistance reversers in H69AR cells – cell-based, doxorubicin co-treatment, pilot screen (AID 601;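 active means viability loss from added drug above about 55%, and viability with drug at most 40%, in both replicates, limit read from the data, passing the limit was not always enough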); settings: CellTiter-Glo, 72 h, at 10 µM; for differential viability (reversal): stronger effect = higher value
# [5] = yeast transport mutant growth inhibition pilot in 384-well plates, post-Golgi transport modulator project (AID 636; in the data active means inhibition above about 31%); settings: absorbance 615 nm, about 18 h, stronger effect = higher value
# [6] = growth suppression of yeast trafficking mutant, preliminary HTS, modulators of trafficking downstream of Golgi apparatus project, 1536-format plate, OD 615 nm (AID 637; in the data active means inhibition above about 30%); settings: yeast transport mutant growth, absorbance 615 nm, 18 h; stronger effect = higher value
# [7] = H69AR cells + 2 uM doxorubicin, measured here: viability with 2 uM doxorubicin, stronger effect = lower value
# [8] = H69AR cells, compound alone cytotoxicity
SMILES,viability [1],viability [2],viability [3],differential viability (reversal) ([4]; H69AR cells + 2 uM doxorubicin),"viability [4, 7] [%]","viability [4, 8] [%]",inhibition [5],inhibition [6]
O=C(O)CSC1CC(=O)N(c2ccc(Cl)c(Cl)c2)C1=O (stereo not drawn),104% (inactive),109% (inactive),98.8% (inactive),7.75% (inactive),91.1,98.8,-8.38% (inactive),0.36% (inactive)
CCOC(=O)C1CCCN(C(=O)Cc2ccc(OC)c(OC)c2)C1 (stereo not drawn),81% (inactive),99.5% (inactive),94.5% (inactive),2.69% (inactive),91.8,94.5,-6.85% (inactive),1.09% (inactive)
CCOC(=O)N1CCC(NC(=O)C2CCC(Cn3c(=O)[nH]c4ccccc4c3=O)CC2)CC1 (stereo not drawn),134% (inactive),64.8% (inactive),16.8% (active),-7.75% (inactive),24.6,16.8,-5.71% (inactive),0.66% (inactive)
O=C(CSc1nnc(-c2ccco2)n1CC1CCCO1)NC1CCCC1 (stereo not drawn),116% (inactive),94.6% (inactive),94.3% (inactive),7.47% (inactive),86.8,94.3,-2% (inactive),-5.27% (inactive)
CCOC(=O)c1cnc(-n2nc(C)cc2C)nc1N1CC(C)OC(C)C1 (stereo not drawn),127% (inactive),105% (inactive),86.1% (inactive),9.65% (inactive),76.4,86.1,-3.47% (inactive),0.73% (inactive)
CCc1nc2sc3ccccc3c(=O)c2c(=O)n1Cc1ccco1,73% (inactive),82.6% (inactive),77% (inactive),2.49% (inactive),74.5,77,-3.77% (inactive),0.98% (inactive)
O=C(NCN1CCCCC1)c1cccnc1,134% (inactive),102% (inactive),106% (inactive),-0.935% (inactive),107,106,-3.9% (inactive),6.07% (inactive)
CS(=O)(=O)N(CC(=O)NCc1ccncc1)Cc1ccc(Cl)cc1,104% (inactive),101% (inactive),98.3% (inactive),0.52% (inactive),97.8,98.3,-8.36% (inactive),0.81% (inactive)
CCCNC(=O)N1CCN(S(=O)(=O)c2ccc(C)c(C)c2)CC1,85% (inactive),112% (inactive),95% (inactive),-0.65% (inactive),95.7,95,3.42% (inactive),0% (inactive)
CN(C)CCC(c1ccc(Br)cc1)c1ccccn1 (stereo not drawn),110% (inactive),80.3% (inactive),102% (inactive),10.6% (inactive),91.4,102,-2.73% (inactive),-3.5% (inactive)
Cc1noc(C)c1C(=O)N1CCN(C(=O)c2sc3cc(Cl)ccc3c2Cl)CC1,103% (inactive),106% (inactive),89% (inactive),8.48% (inactive),80.5,89,-5.14% (inactive),-1.64% (inactive)
O=C(Nc1ccc(F)cc1)N(CCCN1CCOCC1)Cc1cc2cc3c(cc2[nH]c1=O)OCO3,85% (inactive),105% (inactive),90.8% (inactive),7.71% (inactive),83.1,90.8,-7.97% (inactive),2.55% (inactive)
CSCCC(NC(=O)CCN1C(=O)c2ccccc2C1=O)C(=O)O (stereo not drawn),85% (inactive),101% (inactive),98.5% (inactive),13.8% (inactive),84.7,98.5,-3.01% (inactive),6.73% (inactive)
CCOc1cc(C(=O)N(C)Cc2cc3cc(OC)ccc3[nH]c2=O)cc(OCC)c1OCC,88% (inactive),114% (inactive),95.1% (inactive),-1.01% (inactive),96.2,95.1,-4.46% (inactive),17.3% (inactive)
CCOc1cccc2cc(C(=O)N3CCN(C/C=C/c4ccccc4)CC3)c(=O)oc12,89% (inactive),106% (inactive),91.4% (inactive),22.8% (inactive),68.6,91.4,-5.68% (inactive),-4.73% (inactive)
O=C(c1ccc(S(=O)(=O)N2CCC(c3nc4ccccc4s3)CC2)cc1)N1CCOCC1,97% (inactive),100% (inactive),71.4% (inactive),-28.7% (inactive),100,71.4,-5.34% (inactive),3.64% (inactive)
Cc1cc(C)c(NC(=O)CSc2nnc(-c3ccncc3)n2Cc2ccco2)c(C)c1,91% (inactive),109% (inactive),97.4% (inactive),3.25% (inactive),94.2,97.4,-2.7% (inactive),-4.73% (inactive)
CC(=O)Nc1ccc(NC(=O)Cn2cnc3c(cnn3C(C)(C)C)c2=O)cc1,101% (inactive),87.9% (inactive),98.9% (inactive),13.8% (inactive),85.1,98.9,-5.47% (inactive),3.27% (inactive)

SMILES,viability [1],viability [2],viability [3],differential viability (reversal) ([4]; H69AR cells + 2 uM doxorubicin),"viability [4, 7] [%]","viability [4, 8] [%]",inhibition [5],inhibition [6]
COc1ccc(CN(C2CCCC2)S(=O)(=O)c2ccc(-n3cnnn3)cc2)cc1OC,71% (inactive),80.5% (inactive),81.6% (inactive),-14% (inactive),95.6,81.6,-7.12% (inactive),0.81% (inactive)
Cc1ccc(C(C(=O)NC2CCCCC2)N(C(=O)c2csnn2)C2CCCC2)o1 (stereo not drawn),108% (inactive),101% (inactive),80.4% (inactive),1.01% (inactive),79.4,80.4,-0.65% (inactive),-2.46% (inactive)
CC(=O)O[C@H]1C[C@@H]2CC[C@@H]3[C@H](CC[C@@]4(C)[C@H]3C[C@H]([N+]3(C)CCCCC3)[C@@H]4OC(C)=O)[C@@]2(C)C[C@@H]1[N+]1(C)CCCCC1,111% (inactive),88.4% (inactive),94.5% (inactive),-4.76% (inactive),99.3,94.5,1.04% (inactive),12.7% (inactive)
Cc1cccc(C(=O)N(C)c2nnc(-c3ccncc3)s2)c1,98% (inactive),92.5% (inactive),85.8% (inactive),-3.53% (inactive),89.4,85.8,-0.41% (inactive),24.7% (inactive)
COc1ccc(CCNC(=O)CSCc2n[nH]c(=O)[nH]2)cc1OC,110% (inactive),89.3% (inactive),88.5% (inactive),-0.08% (inactive),88.6,88.5,-10.7% (inactive),0% (inactive)
COC(=O)c1ccc(-c2ccco2)n1Cc1nc(-c2ccc(OC)c(OC)c2)oc1C,125% (inactive),25.9% (active),48.8% (active),-8.4% (inactive),57.2,48.8,-4.32% (inactive),4.73% (inactive)
CCOC(=O)c1cccc(NC(=O)CSc2nnc(-c3cccnc3)n2C)c1,99% (inactive),107% (inactive),98.3% (inactive),5.64% (inactive),92.7,98.3,-3.38% (inactive),-0.73% (inactive)
c1ccc(-c2cc(-c3nc(-c4ccccn4)no3)c3ccccc3n2)cc1,139% (inactive),63.9% (inactive),59% (inactive),2.75% (inactive),56.3,59,-2.7% (inactive),8% (inactive)
Cc1nc2scc(-c3ccco3)c2c(=O)n1/N=C/N(C)C,87% (inactive),76.1% (inactive),95.3% (inactive),2.7% (inactive),92.6,95.3,-4.86% (inactive),-4.73% (inactive)
O=C1c2ccccc2C(=O)N1c1cccc(-c2nc3ccccc3o2)c1,114% (inactive),72.5% (inactive),111% (inactive),7.94% (inactive),103,111,-4.13% (inactive),-3.09% (inactive)
CC(C)NCC(O)COc1cccc2[nH]ccc12 (stereo not drawn),111% (inactive),78.3% (inactive),99.2% (inactive),-1.55% (inactive),101,99.2,-3.25% (inactive),-3.17% (inactive)
COc1nc(-c2ccc(Cl)cc2)ccc1-c1noc(-c2ccncc2)n1,109% (inactive),103% (inactive),82.4% (inactive),1.99% (inactive),80.4,82.4,-6.99% (inactive),-7.64% (inactive)
Nc1ccc(S(=O)(=O)Nc2ccccn2)cc1,143% (inactive),102% (inactive),91.3% (inactive),10.3% (inactive),81,91.3,0.78% (inactive),-1.17% (inactive)
COc1ccc(-n2c(SCC(=O)N3CCCCC3C)nnc2-c2cccnc2)cc1 (stereo not drawn),87% (inactive),98.7% (inactive),102% (inactive),10.5% (inactive),91.1,102,-5.54% (inactive),2% (inactive)
O=C(c1cnc2sccn2c1=O)N1CCc2ccccc2C1,95% (inactive),95.7% (inactive),104% (inactive),7.95% (inactive),96.2,104,-2.8% (inactive),-4.36% (inactive)
O=S(=O)(Nc1nc2ccccc2nc1NCc1ccco1)c1cccs1,91% (inactive),100% (inactive),29% (active),-23% (inactive),51.9,29,-5.68% (inactive),0.73% (inactive)
C[C@]12CC[C@@H]3c4ccc(O)cc4CC[C@H]3[C@@H]1CCC2=O,120% (inactive),63.4% (inactive),91.8% (inactive),4.7% (inactive),87.1,91.8,-1.56% (inactive),0.5% (inactive)
CCN(CCO)C(=O)CC(c1ccccc1)c1cc(Br)ccc1O (stereo not drawn),101% (inactive),101% (inactive),93.8% (inactive),-3.22% (inactive),97,93.8,-2.3% (inactive),-3.09% (inactive)

# Reference: PubChem BioAssay
